# Most compounds without a hit are left out; they make up all but 6.4% or so of the library.
# Fibroblast inh = blocks proliferation of human lung fibroblasts. LL 47 human lung fibroblast viability, ATP luminescence; active compounds read low. viability, % at 10 µM. hit rate 1.1% among 85,000;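 active = viability at or below 50% in the single dose screen; inactive = viability above 50%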;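 note: compound exposure lasted 72 h before the ATP readout; 100% = median luminescence of untreated cell-only wells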
#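 Material: human lung fibroblast line LL 47, low passage; Evaluation: viability percentage against median untreated-cell control; Buffer or medium: 15% FBS in IMEM; Incubation: 72 h compound exposure at 37 °C after overnight plating; Dosing: 0.1% DMSO in all compound wells; Measured by: CellTiter-Glo luminescence.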
# H69AR growth 86K = blocks growth of human H69AR lung tumor cells; viability, % at 10 µM; hit rate 6% among 85,000; H69AR lung tumor viability, ATP luminescence, 72 h; active compounds read low;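 active = viability at or below 40%; inactive = viability above 40%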;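 note: multidrug resistant small cell line overexpressing MRP-1 efflux transporter; 100% = mean luminescence of untreated control wells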
# tolC growth inh = blocks growth of E. coli BW25113 tolC mutant. OD615. growth inhibition, % at 10 µM (by protocol). hit rate 2.2% among 65,000. AID 573;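 active = growth inhibition at or above a cutoff equal to the mean over every tested compound plus 3 SD, cut at about 60% in these data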;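 note: growth measured after 20 h incubation at 37 °C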
#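 Test system: E. coli BW25113 ΔtolC::kan bacteria; incubation: 37 °C, 20 h exposure; medium: LB broth supplemented with 50 µg/mL kanamycin; read-out basis: percent growth inhibition; signal: A615 absorbance measurement; compound: 10 µM final, single dose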
# HUVEC prolif 384 = inhibitors of human endothelial cell proliferation | HUVEC proliferation, CellTiter-Glo luminescence, 72 h; active compounds read low | viability, % at 10 µM (by protocol) | hit rate 1.1% among 86,000;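 active = viability at or below 30%; inactive = viability above 30%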;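 note: 100% = median luminescence of DMSO-only cell control wells on each plate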
# Jurkat viability = cytotoxic compounds reducing Jurkat cell viability | inhibition, % at 4 µM | Jurkat E6.1 viability, ATP luminescence, 48 h | hit rate 1.2% among 56,000;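 active = inhibition above the mean inhibition of all tested compounds plus 3 SD, cut at about 28% in these data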
# E coli WT exp = blocks growth of wild type E. coli BW25113. growth inhibition, % at 100 µM. AID 710. hit rate 0.15% among 98,000. OD600 absorbance;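 active = growth inhibition above about 50% at one test dose, limit read from the data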;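 note: growth measured after 20 h incubation at 37 °C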
# Numbers without * were called inactive; . = not tested or not shown.
SMILES,Fibroblast inh,H69AR growth 86K,tolC growth inh,HUVEC prolif 384,Jurkat viability,E coli WT exp
CCCn1c(SCC(=O)c2cc(C)c(C)cc2C)n[nH]c1=O,110,95,.,109,.,-2
Cn1c(C(=O)NCc2cccs2)cc2oc3ccccc3c21,.,.,1,.,29*,-12
CCN(CC)CCCNc1nc2cc(OC)c(OC)cc2c2nc(-c3cccnc3)nn12,71,65,.,76,.,2
O=C(c1ccc2c(=O)n(C3CCCC3)c(=S)[nH]c2c1)N1CCN(C2CCCCC2)CC1,93,56,68*,87,-5,4
CC(C)CSc1nc2c(c(=O)[nH]c(=O)n2C)n1CC(O)COc1cccc2ccccc12 (configuration not stated),91,32*,0,79,-8,-10
Cn1c(O)c(C2=c3ccccc3=NC2=O)sc1=Nc1ccc(Cl)cc1,76,40*,.,68,.,.
CCCn1c(NC(=O)c2ccco2)nc2ccccc21,.,.,2,.,5,7
CCC(c1nnnn1C1CCCC1)N(Cc1cccs1)Cc1cc2cc(C)ccc2[nH]c1=O (configuration not stated),74,4.2*,17,51,-1,-11
O=C(c1ccc2c(c1)OCCO2)N1CCN(Cc2ccccc2)CC1,101,77,.,96,.,8
Cc1cc(Br)c2[nH]c3c(c2c1)CCCC3=O,94,95,.,80,.,0
O=C(Nc1ccc(-c2nc3ccccc3o2)cc1)c1ccc2c(c1)OCO2,106,42,9,82,-2,-13
Cc1nn(-c2ccccc2)c2c1C(O)n1c(nc3ccccc31)S2 (configuration not stated),.,.,17,.,4,3
Oc1c(Cl)cc(Cl)cc1Sc1cc(Cl)cc(Cl)c1O,84,14*,9,33,.,.
CN(C)CCOc1ncnc2c1oc1ccccc12,101,87,.,94,.,11
COC(=O)c1ccc(-c2nc3ccc(C)cc3o2)cc1,97,26*,-13,66,10,1
O=C(CSC1=NCCN1)C1COc2ccccc2O1 (configuration not stated),95,75,-10,80,-11,8
Cc1nn(-c2ccc(F)cc2)c(C)c1NS(=O)(=O)c1ccc(Cl)cc1,88,75,28,30*,-5,-5
Cc1ccc(-n2c(SCC(=O)NCC3CCCO3)nc3n[nH]c(C)c3c2=N)cc1Cl (configuration not stated),86,59,-11,69,13,-7
O=C(CSc1n[nH]c(-c2ccccc2)n1)c1ccc(O)c(O)c1,94,27*,20,62,22,-1
CCOCc1cnc(C)nc1NCC(=O)c1c(C)n(C)c2ccc(OC)cc12,96,34*,-7,61,1,8
COc1ccc(CCNC(=O)C2CCN(Cc3nc(-c4ccccc4C)oc3C)CC2)cc1OC,94,88,8,69,10,11
Cc1csc(NC(=O)C2CCN(C(=O)CSc3nnc(C)n3Cc3ccccc3)CC2)n1,106,96,-5,91,7,1
CCCCCN=Cc1c(C)[nH]n(-c2nc3ccccc3s2)c1=O,29*,6.4*,16,13*,56*,5
O=C(O)C1C2C=CC(O2)C1C(=O)NCc1ccccc1Br (configuration not stated),107,93,.,83,.,5
COc1ccccc1C(C)NC(=O)c1ccc(C)o1 (configuration not stated),96,26*,.,91,.,-3
SMILES,Fibroblast inh,H69AR growth 86K,tolC growth inh,HUVEC prolif 384,Jurkat viability,E coli WT exp
Cc1sccc1C1C(C#N)=C(N)SC(N)=C1C#N,101,80,-2,92,.,0
NC(N)=N/N=C/c1ccc(OCc2ccccc2Cl)cc1,.,.,.,.,.,99*
CCCNC(=O)c1cn(CC)c2cc(N3CCN(C)CC3)c(F)cc2c1=O,98,55,.,96,.,100*
COc1ccc(N(CC(=O)NCc2ccco2)S(=O)(=O)c2ccc(OC)c(OC)c2)cc1,100,93,-1,108,-4,-4
O=C(O)CCC(=O)Nc1nnc(C(F)(F)F)s1,103,106,4,100,5,5
O=C(CN1C(=O)COc2ccccc21)N1CCCc2ccccc21,98,98,-16,101,-1,5
CCOc1ccc2cc(C#N)c(SCC(=O)NC(C)CC)nc2c1 (configuration not stated),102,29*,-4,68,2,-4
Cn1c(=O)c2c(nc(SCC(=O)NCc3ccc4c(c3)OCO4)n2Cc2ccc(Cl)cc2)n(C)c1=O,100,66,.,90,.,.
CC(=Nc1cccc(C)c1)c1sc2ccccc2c1O,109,44,.,86,.,1
Nc1ccc(CN2CCN(c3ccc4ccccc4n3)CC2)cc1,.,.,7,.,-3,.
CCOC(=O)c1[nH]c(CSc2nnc(-c3ccc(OC)cc3)o2)c(C(=O)OCC)c1C,79,18*,18,80,.,-13
CCCCCC(=O)N1CCCC(c2nc(-c3ccc(OC)cc3)no2)C1 (configuration not stated),100,79,.,111,.,-14
O=C(c1cnn2c(C(F)(F)F)cc(-c3ccccc3)nc12)N1CCCc2ccccc21,91,36*,.,87,.,-2
CCOc1ccccc1N1CCN(c2nc(N)c(C#N)c(CC#N)c2C#N)CC1,95,20*,10,87,.,-3
CC(c1ccccc1F)n1cc(C(=O)NCCc2ccco2)nn1 (configuration not stated),100,57,15,94,.,7
O=C(CCC1N=C2c3ccccc3N=C(SCc3ccc(Cl)cc3)N2C1=O)NCc1ccco1 (configuration not stated),102,74,28,76,-1,-10
CN1CCN(C2=C(Cl)C(=O)N(C3CCCCC3)C2=O)CC1,92,45,-1,60,3,11
CCOC(=O)c1oc2ccc(Br)cc2c1NC(=O)CN1CCN(C)CC1,81,51,2,69,1,3
Cc1nn(CC(O)Cn2c3c(c4ccccc42)CCN(C)C3=O)c(C)c1Br (configuration not stated),98,38*,18,83,-4,-3
COc1cccc(C2C=C(c3ccc(Br)s3)Nc3ncnn32)c1OC (configuration not stated),93,43,40,110,6,-3
O=C(COc1ccccc1)n1nc(-c2ccc(Cl)cc2)nc1NCc1ccco1,74,12*,-11,58,1,-9
CSc1nc2c(cnn2-c2ccc(C)c(C)c2)c(=O)[nH]1,100,20*,-19,38,-4,-17
Cc1ccc(C)c(Cn2c(=O)n(CCC(=O)NCc3ccco3)c(=O)c3ccccc32)c1,76,52,-6,48,3,-2
CCOc1ccccc1N(C(=O)c1ccco1)C(C(=O)NC1CCCC1)c1cccnc1 (configuration not stated),101,74,-5,105,-4,5
CCCCS(=O)(=O)/C=C\C=C/S(=O)(=O)CCCC,2.5*,1.0*,11,49*,.,31
CCC(C)NC(=O)COC(=O)c1cc([N+](=O)[O-])ccc1Sc1nc(C)cs1 (configuration not stated),.,.,.,.,.,-2
N#Cc1c(-c2ccccc2)c(-c2ccccc2)n(Cc2ccco2)c1NC(=O)c1cccs1,.,.,.,.,.,-10
Cn1c(SC2=CS(=O)(=O)c3ccccc32)nc2ccccc21,2.2*,0.6*,-2,43,73*,-4

# Assay outcomes: PubChem BioAssay, several laboratories
